Published values pooled from the literature.
Protocols differ between the studies behind these lines.
Observed: metabolic stability
Host: human
Matrix: liver microsomes

SMILES	tested at	pH	microsomal CLint
c1ccc(Oc2ccc(Nc3c4c(nc5ccccc35)CCC4)cc2)cc1	0.5 µM		31 µL/min/mg
CONC(=O)N1CCC[C@H](C(=O)NCc2nc(-c3ccccc3)cs2)C1	0.5 µM		7.3 µL/min/mg
Cc1ccc(OCC(=O)N[C@@H](Cc2c[nH]c3ccccc23)C(=O)OC(C)C)cc1	20 mM		14.6 µL/min/mg
CC(C)(N)COCC(=O)N1CCC[C@H](C(=O)NCc2nc(-c3ccc(C(F)(F)F)cc3)cs2)C1	0.5 µM		< 3 µL/min/mg
Cc1ccc(Oc2ccc(NC(=O)COc3ccccc3N3CCCC3=O)cc2)cc1			132 µL/min/mg
COCC(=O)N1CCC[C@H](C(=O)NCc2nc(-c3ccc(C)nc3)cs2)C1	0.5 µM		5.1 µL/min/mg
CN1CCC(Oc2ccc3c(=O)c4c(F)cc(Cl)cc4[nH]c3c2)CC1	1 µM	pH 7.4	24.9 µL/min/mg
Cc1[nH]c(C)c(S(=O)(=O)Nc2ccc(C(F)(F)F)c(Cl)c2)c1C(=O)N1CCC(F)(F)C1			68 µL/min/mg
CCC(F)(F)c1cc(N2C(=O)NC(C)(C)C2=O)ccc1F			< 7 µL/min/mg
CCN(CC)CCOc1ccc2c(=O)c3c([nH]c2c1)CCCC3	1 µM	pH 7.4	6.65 µL/min/mg
CC1(C)NC(=O)N(c2ccc(F)c(S(C)(=O)=O)c2)C1=O			< 7 µL/min/mg
O=c1c2c([nH]c3c(Oc4ccc(OC(F)(F)F)cc4)cccc13)CCCC2	1 µM	pH 7.4	21 µL/min/mg
COCC(=O)N1CCC[C@H](C(=O)NCc2nc(-c3cncnc3)cs2)C1	0.5 µM		< 7 µL/min/mg
O=c1c2cc(F)c(Oc3ccc(OC(F)(F)F)cc3)cc2[nH]c2cc(Cl)cc(F)c12	1 µM	pH 7.4	2.63 µL/min/mg
CN1CCN(c2ccc(-c3ccc4nncc(Nc5ccc(OC(F)(F)F)cc5)c4c3)cc2)CC1			30 µL/min/mg
COCC(=O)N1CCC[C@H](C(=O)NCc2nc(-c3ccccc3)cs2)C1	0.5 µM		< 7 µL/min/mg
Cc1ccc(N(c2ccc(NC(=O)CN(C)c3ccccc3N3CCCC3=O)cc2)C(C)C)cc1			319 µL/min/mg
O=c1c2ccc(Oc3ccc(OC(F)(F)F)cc3)cc2[nH]c2ccc(Cl)c(F)c12	1 µM	pH 7.4	9.02 µL/min/mg
N[C@@H](COCC(=O)N1CCC[C@H](C(=O)NCc2nc(-c3ccc(C(F)(F)F)cc3)cs2)C1)c1ccccc1	0.5 µM		65 µL/min/mg
O=c1c2c([nH]c3cc(OCc4ccc(OC(F)(F)F)cc4)ccc13)CCCC2	1 µM	pH 7.4	36.5 µL/min/mg
C[C@H]1[C@@H](C(=O)NCc2nc(-c3ccc(C#N)cc3)cs2)CCCN1C(=O)[C@H]1CCC(=O)O1	0.5 µM		8 µL/min/mg
